Bioassay records (PubChem BioAssay)
This is a sample that favours compounds with a hit; in the whole collection about 1.3% have one here.
NS3 helicase inh = blocks Hepatitis C virus NS3 helicase unwinding; 290,000 compounds, 0.56% hits; NS3 helicase DNA unwinding, Cy5 molecular beacon fluorescence; inhibition, % at 10.9 µM;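 active = inhibition above the mean of all tested compounds plus 3 SD, set per campaign, cut at about 35% in these data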;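 also: 0% = DMSO wells and 100% = thioflavine S control wells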
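Assay system – hepatitis C virus NS3 helicase domain fragment enzyme · Buffer or medium – MOPS pH 6.5, MgCl2, DTT, Tween20, BSA · Reagent – Cy5/quencher beacon DNA duplex and ATP to start · Compound – single 10.9 µM dose · Timing – 1 h at 25 °C · Technique – Cy5 beacon fluorescence read at start and 1 h · Measure – % inhibition of unwinding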
core dimer inh = HCV core protein dimerization inhibition; TR-FRET GST/Flag-core106 dimerization, 1536-well; inhibition, % at 5 µM; 300,000 compounds, 0.33% hits;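 active = inhibition above the mean of all tested compounds plus 3 SD, set per screening campaign, cut at about 45% in these data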
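Material: GST/Flag-tagged HCV core106 proteins. Incubation: 4 h, 22.5 °C incubation. Read-out basis: inhibition (%) from 671 over 617 nm ratio. Measured by: TR-FRET, excitation 340 nm, emission 617 and 671 nm.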
Lipid droplet = hepatic lipid droplet formation modulation. AML12 mouse hepatocytes, oleate lipid droplets, BODIPY imaging. inhibition, % at 6.5 µM. 240,000 compounds, 0.4% hits. AID 1656;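 active = lipid droplet intensity inhibited by at least 50%, with more than 500 cells counted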
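Technique: fluorescence imaging, 20x objective, two fields per well / Assay system: AML12 hepatocytes (mouse) / Measure: % inhibition of lipid droplet signal / Doses: 6.5 µM single-point dosing / Incubation: overnight exposure / Reagent: 100 µM oleic acid challenge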
Tb MetRS inh = blocks T. brucei methionyl-tRNA synthetase activity | 360,000 compounds, 0.4% hits | purified T. brucei MetRS, ATP depletion, Kinase-Glo luminescence | inhibition, % at 11.9 µM;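 active = inhibition above a per-plate cutoff of the control wells' mean inhibition plus 3 SD, cut at about 5.5% in these data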;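 also: 0% = DMSO wells median and 100% = median of wells with control inhibitor compound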
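Measured by: Kinase-Glo luciferase luminescence reporting remaining unconsumed ATP. Material: purified T. brucei MetRS enzyme. Doses: 11.9 µM compound single dose, 0.9% DMSO. Medium: HEPES buffer containing pyrophosphatase, BSA, spermine, DTT. Times: 15 min preincubation, 2 h reaction, all 25 °C. Reagent: methionine, ATP and bulk E. coli tRNA.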
An asterisk follows results filed as active.

Screening CCN(CC(=O)Nc1c(F)cccc1F)C(=O)/C=C/c1ccc2ccccc2n1 returned core dimer inh 75* and Tb MetRS inh 0.
`Cc1ccc2c(c1)c1c3n2CC(=C2C(=O)OC(C)(C)OC2=O)NC3CCC1` (stereo not drawn) gave NS3 helicase inh 6, core dimer inh 46*, Lipid droplet -7 and Tb MetRS inh 0.
Cc1cc(NS(=O)(=O)c2ccc(NC(=O)CCCOc3ccccc3)cc2)no1 was read as NS3 helicase inh 17, core dimer inh -4 and Tb MetRS inh 0.
Screening O=C(CCS(=O)(=O)c1cc(Br)cc2c1N(C(=O)C1CC1)CC2)N1CCN(c2ccccn2)CC1 returned NS3 helicase inh -2, core dimer inh 3, Lipid droplet -4 and Tb MetRS inh 0.
O=C(N/N=C/c1cn(-c2ccccc2)nc1-c1cc2ccccc2o1)c1c[nH]c2ccccc12 was read as NS3 helicase inh -8, core dimer inh 34, Lipid droplet 52* and Tb MetRS inh -2.
Brc1cccc(C2Nc3cccc4cccc(c34)N2)c1 was read as NS3 helicase inh 24, core dimer inh 8, Lipid droplet 3 and Tb MetRS inh 0.
`Cc1ccc(NC(=O)CNC(=O)CC23CC4CC(CC(C4)C2)C3)c(O)c1` gave core dimer inh -3 and Tb MetRS inh 0.
For O=c1c(-c2ccccc2)nc2ccccc2n1C(CCc1ccccc1)c1nc2ccccc2[nH]1 (stereo not drawn) the results were Tb MetRS inh -1.
`O=C(CNC(=O)c1ccc(Br)o1)NCc1cccc(Cl)c1` gave NS3 helicase inh 6, core dimer inh -17, Lipid droplet -14 and Tb MetRS inh 2.
Screening COC(=O)C[C@@H]1C=C[C@@H](NC(=O)CN(C)C)[C@@H](CO)O1 returned Tb MetRS inh -1.
For Cc1cc(C(=O)OCC(=O)c2cccc([N+](=O)[O-])c2)c2cccc(C)c2n1 the results were NS3 helicase inh 2, core dimer inh 88* and Tb MetRS inh 0.
Cc1cc(NC(=O)c2ccc(S(=O)(=O)N3CCc4ccccc43)cc2)no1 was read as NS3 helicase inh -1, core dimer inh 72*, Lipid droplet -7 and Tb MetRS inh 0.
`O=C(NCC1CCCO1)c1ccc(Cl)c(NS(=O)(=O)c2ccc(F)cc2)c1` (stereo not drawn) gave Tb MetRS inh 0.
C/C(=N\NC(=O)Cc1c(C)[nH][nH]c1=O)c1ccc2ccccc2c1 was read as NS3 helicase inh 1, core dimer inh -5 and Lipid droplet -23.
For C#CCn1cc(/C=N/Nc2nc3ccccc3[nH]2)c2ccccc21 the results were NS3 helicase inh -21, core dimer inh -33, Lipid droplet 17 and Tb MetRS inh 9.0*.
`CCCCNC(=O)C1C(c2ccc(OC)cc2)=Nc2ccccc2N1C(=O)c1ccncc1` (stereo not drawn) gave Tb MetRS inh -1.
Screening CCOc1ccc(N2CSC3=C(C#N)C(c4ccco4)CC(=O)N3C2)cc1 (stereo not drawn) returned NS3 helicase inh 14, core dimer inh 78*, Lipid droplet 20 and Tb MetRS inh -1.
`O=S(=O)(NCC1(N2CCOCC2)CCCCC1)c1ccc(F)c(F)c1F` gave core dimer inh 2 and Tb MetRS inh 0.
CC(=O)c1cc2c(ccc3ccccc32)oc1=O was read as NS3 helicase inh 5, Lipid droplet -4 and Tb MetRS inh 0.
O=C(CCC(=O)c1cccs1)Nc1ccc(F)c(F)c1F was read as NS3 helicase inh 5, core dimer inh 52* and Tb MetRS inh 0.
Screening CCN1C(=O)/C(=C/c2ccc(N3CCCC3)cc2)NC1=S returned NS3 helicase inh 2, core dimer inh -38, Lipid droplet 65* and Tb MetRS inh 1.
`COc1ccc(-c2nn(-c3ccccc3)cc2/C=C(\C#N)C(N)=O)cc1[N+](=O)[O-]` gave NS3 helicase inh 2, core dimer inh 54* and Tb MetRS inh -2.
Screening CCNC(=S)N1CCc2cc(OC)c(OC)cc2C1COc1ccc(OC)cc1 (stereo not drawn) returned NS3 helicase inh -16, core dimer inh 3, Lipid droplet 16 and Tb MetRS inh 0.
Screening CC(=O)c1ccc(S(=O)(=O)Nc2ccc(-c3ccc4nnc(C)n4n3)cc2)cc1 returned NS3 helicase inh 3, core dimer inh 58*, Lipid droplet 15 and Tb MetRS inh 0.
Screening O=C(c1ccco1)N1CCN(C(=O)c2cc(-c3ccccn3)nc3ccc(Cl)cc23)CC1 returned NS3 helicase inh 6, core dimer inh 76*, Lipid droplet -30 and Tb MetRS inh 1.
